{"source": "the M2OR odorant receptor database", "data": [{"target": "T1, UniProt Q8VG53", "T1 sequence (whole entry)": "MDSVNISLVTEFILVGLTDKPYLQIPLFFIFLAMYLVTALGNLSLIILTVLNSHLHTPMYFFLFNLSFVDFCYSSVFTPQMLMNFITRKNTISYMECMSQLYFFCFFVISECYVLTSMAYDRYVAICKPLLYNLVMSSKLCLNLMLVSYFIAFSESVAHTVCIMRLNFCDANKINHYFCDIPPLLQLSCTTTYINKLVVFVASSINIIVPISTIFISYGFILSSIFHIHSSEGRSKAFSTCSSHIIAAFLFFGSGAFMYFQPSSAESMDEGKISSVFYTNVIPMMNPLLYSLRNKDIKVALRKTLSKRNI", "conditions": "stereoisomer not certain", "method_in_brief": "(§1)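 Values were gathered from published papers (main text and supplementary material), with extra details requested from the original authors when needed, and checked for typos and inconsistencies. Each receptor–molecule pair is called responsive (active) if the original authors judged the measured signal statistically different from baseline, and non-responsive (inactive) otherwise. Assay methods varied by source, often transient mammalian cell-line luciferase assays. Recorded details include cell line, G-protein, co-transfected protein and tags.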", "values": [{"smiles": "Cc1ccc(OC(=O)Cc2ccccc2)cc1", "odorant receptor agonist call": "inactive"}, {"smiles": "O=CC=Cc1ccccc1", "odorant receptor agonist call": "inactive"}, {"smiles": "OCc1ccc2c(c1)OCO2", "odorant receptor agonist call": "inactive"}, {"smiles": "O=Cc1ccccc1", "odorant receptor agonist call": "inactive"}, {"smiles": "COc1ccc(C=O)cc1", "odorant receptor agonist call": "inactive"}, {"smiles": "CC(C=O)Cc1ccc2c(c1)OCO2", "note": "(stereo unspecified)", "odorant receptor agonist call": "inactive"}, {"smiles": "C=CCOC(=O)Cc1ccccc1", "odorant receptor agonist call": "inactive"}, {"smiles": "O=c1cc(O)c2ccccc2o1", "odorant receptor agonist call": "inactive"}, {"smiles": "O=Cc1ccc2c(c1)OCO2", "odorant receptor agonist call": "inactive"}, {"smiles": "CCCCCCC(Br)C(=O)O", "note": "(stereo unspecified)", "odorant receptor agonist call": "inactive"}, {"smiles": "C=C(C)C1CC=C(C=O)CC1", "note": "(stereo unspecified)", "odorant receptor agonist call": "inactive"}, {"smiles": "CCCCC(Br)C(=O)O", "note": "(stereo unspecified)", "odorant receptor agonist call": "inactive"}, {"smiles": "Oc1ccccc1Br", "odorant receptor agonist call": "inactive"}, {"smiles": "CSSC", "odorant receptor agonist call": "inactive"}]}, {"target": "T2, UniProt Q8VG64", "T2 sequence (whole entry)": "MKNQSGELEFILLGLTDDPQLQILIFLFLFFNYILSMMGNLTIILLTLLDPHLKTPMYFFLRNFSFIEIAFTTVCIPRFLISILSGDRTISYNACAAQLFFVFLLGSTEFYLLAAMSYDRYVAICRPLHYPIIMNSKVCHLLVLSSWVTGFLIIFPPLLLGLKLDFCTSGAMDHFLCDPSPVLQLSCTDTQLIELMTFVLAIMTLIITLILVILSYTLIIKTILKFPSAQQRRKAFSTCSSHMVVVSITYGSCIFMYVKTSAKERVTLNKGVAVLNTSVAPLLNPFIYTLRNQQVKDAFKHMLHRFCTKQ", "conditions": "stereoisomer not certain", "method_in_brief": "as §1", "values": [{"smiles": "Cc1ccc(OC(=O)Cc2ccccc2)cc1", "odorant receptor agonist call": "inactive"}, {"smiles": "O=CC=Cc1ccccc1", "odorant receptor agonist call": "inactive"}, {"smiles": "OCc1ccc2c(c1)OCO2", "odorant receptor agonist call": "inactive"}, {"smiles": "O=Cc1ccccc1", "odorant receptor agonist call": "inactive"}, {"smiles": "COc1ccc(C=O)cc1", "odorant receptor agonist call": "inactive"}, {"smiles": "CC(C=O)Cc1ccc2c(c1)OCO2", "note": "(stereo unspecified)", "odorant receptor agonist call": "inactive"}, {"smiles": "C=CCOC(=O)Cc1ccccc1", "odorant receptor agonist call": "inactive"}, {"smiles": "O=c1cc(O)c2ccccc2o1", "odorant receptor agonist call": "inactive"}, {"smiles": "O=Cc1ccc2c(c1)OCO2", "odorant receptor agonist call": "inactive"}, {"smiles": "CCCCCCC(Br)C(=O)O", "note": "(stereo unspecified)", "odorant receptor agonist call": "inactive"}, {"smiles": "C=C(C)C1CC=C(C=O)CC1", "note": "(stereo unspecified)", "odorant receptor agonist call": "inactive"}, {"smiles": "CCCCC(Br)C(=O)O", "note": "(stereo unspecified)", "odorant receptor agonist call": "inactive"}, {"smiles": "Oc1ccccc1Br", "odorant receptor agonist call": "inactive"}, {"smiles": "CSSC", "odorant receptor agonist call": "inactive"}]}, {"target": "T3, UniProt Q8VG77", "T3 sequence (whole entry)": "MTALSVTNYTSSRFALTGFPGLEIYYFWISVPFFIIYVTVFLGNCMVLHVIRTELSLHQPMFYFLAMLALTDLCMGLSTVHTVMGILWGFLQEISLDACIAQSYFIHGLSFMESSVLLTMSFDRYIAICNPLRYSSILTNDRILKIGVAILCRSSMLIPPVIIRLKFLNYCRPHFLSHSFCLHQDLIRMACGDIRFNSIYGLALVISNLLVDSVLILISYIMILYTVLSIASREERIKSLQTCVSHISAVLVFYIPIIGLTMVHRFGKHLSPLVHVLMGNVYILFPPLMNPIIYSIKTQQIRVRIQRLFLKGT", "conditions": "stereoisomer not certain", "method_in_brief": "as §1", "values": [{"smiles": "CCC1CCC(=O)O1", "note": "(stereo unspecified)", "odorant receptor agonist call": "inactive"}, {"smiles": "C=CCc1ccccc1", "odorant receptor agonist call": "inactive"}, {"smiles": "C=CCOC(=O)Cc1ccccc1", "odorant receptor agonist call": "inactive"}, {"smiles": "O=c1cc(O)c2ccccc2o1", "odorant receptor agonist call": "inactive"}]}, {"target": "T4, UniProt Q8VG96", "T4 sequence (whole entry)": "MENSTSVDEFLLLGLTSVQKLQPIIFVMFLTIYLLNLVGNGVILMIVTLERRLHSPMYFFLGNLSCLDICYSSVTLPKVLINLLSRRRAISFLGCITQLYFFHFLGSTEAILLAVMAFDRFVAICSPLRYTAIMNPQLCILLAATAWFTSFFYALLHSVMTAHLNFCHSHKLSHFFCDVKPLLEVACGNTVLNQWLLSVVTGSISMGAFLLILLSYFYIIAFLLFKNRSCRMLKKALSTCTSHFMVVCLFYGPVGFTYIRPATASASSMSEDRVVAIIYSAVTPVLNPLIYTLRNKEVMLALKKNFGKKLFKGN", "conditions": "stereoisomer not certain", "method_in_brief": "as §1", "values": [{"smiles": "CCC1CCC(=O)O1", "note": "(stereo unspecified)", "odorant receptor agonist call": "inactive"}, {"smiles": "C=CCc1ccccc1", "odorant receptor agonist call": "inactive"}, {"smiles": "C=CCOC(=O)Cc1ccccc1", "odorant receptor agonist call": "inactive"}, {"smiles": "O=c1cc(O)c2ccccc2o1", "odorant receptor agonist call": "inactive"}]}, {"target": "T5, UniProt Q8VGB9", "T5 sequence (whole entry)": "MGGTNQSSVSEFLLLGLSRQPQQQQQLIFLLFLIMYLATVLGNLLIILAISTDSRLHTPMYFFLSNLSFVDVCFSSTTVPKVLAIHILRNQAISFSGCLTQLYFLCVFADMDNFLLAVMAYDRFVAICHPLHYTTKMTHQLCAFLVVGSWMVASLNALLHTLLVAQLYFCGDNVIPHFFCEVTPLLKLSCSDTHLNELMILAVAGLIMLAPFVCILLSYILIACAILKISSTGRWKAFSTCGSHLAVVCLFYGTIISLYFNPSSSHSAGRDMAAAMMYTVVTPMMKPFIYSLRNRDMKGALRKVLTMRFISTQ", "conditions": "stereoisomer not certain", "method_in_brief": "as §1", "values": [{"smiles": "Cc1ccc(OC(=O)Cc2ccccc2)cc1", "odorant receptor agonist call": "inactive"}, {"smiles": "O=CC=Cc1ccccc1", "odorant receptor agonist call": "inactive"}, {"smiles": "OCc1ccc2c(c1)OCO2", "odorant receptor agonist call": "inactive"}, {"smiles": "O=Cc1ccccc1", "odorant receptor agonist call": "inactive"}, {"smiles": "COc1ccc(C=O)cc1", "odorant receptor agonist call": "inactive"}, {"smiles": "CC(C=O)Cc1ccc2c(c1)OCO2", "note": "(stereo unspecified)", "odorant receptor agonist call": "inactive"}, {"smiles": "C=CCOC(=O)Cc1ccccc1", "odorant receptor agonist call": "inactive"}, {"smiles": "O=c1cc(O)c2ccccc2o1", "odorant receptor agonist call": "inactive"}, {"smiles": "O=Cc1ccc2c(c1)OCO2", "odorant receptor agonist call": "inactive"}, {"smiles": "CCCCCCC(Br)C(=O)O", "note": "(stereo unspecified)", "odorant receptor agonist call": "inactive"}, {"smiles": "C=C(C)C1CC=C(C=O)CC1", "note": "(stereo unspecified)", "odorant receptor agonist call": "active"}, {"smiles": "CCCCC(Br)C(=O)O", "note": "(stereo unspecified)", "odorant receptor agonist call": "inactive"}, {"smiles": "Oc1ccccc1Br", "odorant receptor agonist call": "inactive"}, {"smiles": "CSSC", "odorant receptor agonist call": "inactive"}]}, {"target": "T6, UniProt Q8VGC6", "T6 sequence (whole entry)": "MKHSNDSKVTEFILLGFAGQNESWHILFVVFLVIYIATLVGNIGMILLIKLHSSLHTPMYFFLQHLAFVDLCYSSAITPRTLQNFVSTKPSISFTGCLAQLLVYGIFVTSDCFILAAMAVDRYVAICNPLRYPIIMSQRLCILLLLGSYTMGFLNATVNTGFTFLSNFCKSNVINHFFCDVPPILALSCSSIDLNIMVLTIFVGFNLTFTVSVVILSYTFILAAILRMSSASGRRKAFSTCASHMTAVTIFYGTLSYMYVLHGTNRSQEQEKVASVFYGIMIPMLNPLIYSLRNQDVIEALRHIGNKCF", "conditions": "stereoisomer not certain", "method_in_brief": "as §1", "values": [{"smiles": "Cc1ccc(OC(=O)Cc2ccccc2)cc1", "odorant receptor agonist call": "inactive"}, {"smiles": "CCC1CCC(=O)O1", "note": "(stereo unspecified)", "odorant receptor agonist call": "active"}, {"smiles": "O=CC=Cc1ccccc1", "odorant receptor agonist call": "inactive"}, {"smiles": "OCc1ccc2c(c1)OCO2", "odorant receptor agonist call": "inactive"}, {"smiles": "C=CCc1ccccc1", "odorant receptor agonist call": "inactive"}, {"smiles": "O=Cc1ccccc1", "odorant receptor agonist call": "inactive"}]}]}
